This passage reports EC50 results from ChEMBL document CHEMBL1151263, “Cytotoxic phenylpropanoid glycosides from the stems of Smilax china” (2005).

Common to all, as to assay type: functional
Assay [1] concerns KB. Description: Cytotoxicity against human KB cells after 3 days by MTT assay. As to conditions: 72 h, read-out: ED50 (the source's name). Put shortly: (§1)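 Cells grown in RPMI-1640 and seeded in 96-well plates for 4 h before samples were added at four concentrations. Incubation at 37 °C for 3 days, then MTT added for 5 h. Medium removed, formazan dissolved in DMSO with 10 min shaking, absorbance read at 550 nm. ED50 reported in µg/mL.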
In general terms: Formazan colour is commonly taken as a measure of viable cells.

For assay [2], the system named is HeLa. Description: Cytotoxicity against human HeLa cells after 3 days by MTT assay. The note with it: 72 h, read-out: ED50 (the source's name). The method in brief:
as §1

Assay [3] relates to DLD-1. The assay is described as follows: Cytotoxicity against human DLD1 cells after 3 days by MTT assay. As to conditions: DLD-1, 72 h, read-out: ED50 (the source's name). The method in brief:
as §1

In assay [4] the test system is MCF7. The assay is described as follows: Cytotoxicity against human MCF7 cells after 3 days by MTT assay. The note with it: MCF7, 72 h, read-out: ED50 (the source's name). The method in brief:
as §1

The test system of assay [5] is A549. Description: Cytotoxicity against human A549 cells after 3 days by MTT assay. The note with it: A549, 72 h, read-out: ED50 (the source's name). Put shortly:
as §1

A short description of assay [6]: Cytotoxicity against human Medulloblastoma cells after 3 days by MTT assay. The note with it: Medulloblastoma cell, 72 h, read-out: ED50 (the source's name). The method in brief: as §1

Each structure is given as a SMILES string. In brackets after ≈: the same amount, converted by molar mass. Bounds are passed on as bounds.

As to `COc1cccc2c1C(=O)c1c(O)c3c(c(O)c1C2=O)C[C@@](O)(C(=O)CO)C[C@@H]3O[C@H]1C[C@H](N)[C@H](O)[C@H](C)O1` [DOXORUBICIN], the EC50 in assay [1], in assay [2], in assay [3], in assay [4], in assay [5] and in assay [6] was 0.1 µg/mL (≈ 0.184 µM) each time.

For the compound `COc1cc(/C=C/C(=O)OC[C@H]2O[C@@](CO)(O[C@H]3O[C@H](COC(C)=O)[C@@H](OC(C)=O)[C@H](O)[C@H]3O)[C@@H](OC(=O)/C=C/c3ccc(O)c(OC)c3)[C@@H]2O)ccc1O` [SMILASIDE A], the EC50 in assay [1] came out at 11.2 µg/mL (≈ 14.4 µM); in assay [2] it was 8.9 µg/mL (≈ 11.4 µM); in assay [3], 11.6 µg/mL (≈ 14.9 µM); in assay [4], 10.8 µg/mL (≈ 13.9 µM); in assay [5] it was 7.1 µg/mL (≈ 9.12 µM); in assay [6], 11.3 µg/mL (≈ 14.5 µM).

As to `COc1cc(/C=C/C(=O)OC[C@H]2O[C@@](CO)(O[C@H]3O[C@H](CO)[C@@H](O)[C@H](O)[C@H]3OC(C)=O)[C@@H](OC(=O)/C=C/c3ccc(O)c(OC)c3)[C@@H]2O)ccc1O` [SMILASIDE B], the EC50 in assay [1] was > 20 µg/mL; in assay [2], > 20 µg/mL; in assay [3], > 20 µg/mL; in assay [4], 10.3 µg/mL (≈ 14 µM); in assay [5], 12 µg/mL (≈ 16.3 µM); in assay [6] it was 9.4 µg/mL (≈ 12.8 µM).

As for `COc1cc(/C=C/C(=O)OC[C@H]2O[C@@](COC(=O)/C=C/c3ccc(O)cc3)(O[C@H]3O[C@H](CO)[C@@H](O)[C@H](O)[C@H]3O)[C@@H](OC(=O)/C=C/c3ccc(O)c(OC)c3)[C@@H]2O)ccc1O` [SMILASIDE C], the EC50 in assay [1], in assay [2], in assay [3], in assay [4], in assay [5] and in assay [6] was > 20 µg/mL in each case.

For `COc1cc(/C=C/C(=O)OC[C@H]2O[C@@](COC(=O)/C=C/c3ccc(O)cc3)(O[C@H]3O[C@H](CO)[C@@H](O)[C@H](O)[C@H]3O)[C@@H](OC(=O)/C=C/c3ccc(O)c(OC)c3)[C@@H]2OC(C)=O)ccc1O` [SMILASIDE D], the EC50 was 13 µg/mL (≈ 14.7 µM) in assay [1]; 7.3 µg/mL (≈ 8.27 µM) in assay [2]; 2.7 µg/mL (≈ 3.06 µM) in assay [3]; > 20 µg/mL in assay [4]; 8.4 µg/mL (≈ 9.51 µM) in assay [5]; 11.9 µg/mL (≈ 13.5 µM) in assay [6].

`COc1cc(/C=C/C(=O)OC[C@H]2O[C@@](COC(=O)/C=C/c3ccc(O)cc3)(O[C@H]3O[C@H](COC(C)=O)[C@@H](O)[C@H](O)[C@H]3O)[C@@H](OC(=O)/C=C/c3ccc(O)c(OC)c3)[C@@H]2O)ccc1O` [SMILASIDE E]: the EC50 in assay [1] is 5.5 µg/mL (≈ 6.23 µM); in assay [2], 5.1 µg/mL (≈ 5.78 µM); in assay [3], 4.5 µg/mL (≈ 5.1 µM); in assay [4], 13 µg/mL (≈ 14.7 µM); in assay [5], 12.4 µg/mL (≈ 14 µM); in assay [6], 12.2 µg/mL (≈ 13.8 µM).

`COc1cc(/C=C/C(=O)OC[C@H]2O[C@@](COC(=O)/C=C/c3ccc(O)cc3)(O[C@H]3O[C@H](COC(C)=O)[C@@H](O)[C@H](O)[C@H]3OC(C)=O)[C@@H](OC(=O)/C=C/c3ccc(O)cc3)[C@@H]2O)ccc1O` [SMILASIDE F]: the EC50 is 9 µg/mL (≈ 10.1 µM) in assay [1]; 8.3 µg/mL (≈ 9.28 µM) in assay [2]; 5 µg/mL (≈ 5.59 µM) in assay [3]; 13 µg/mL (≈ 14.5 µM) in assay [4]; > 20 µg/mL in assay [5]; > 20 µg/mL in assay [6].
